Assay results taken from ChEMBL document CHEMBL4513216, “Probing the Open Global Health Chemical Diversity Library for Multistage-Active Starting Points for Next-Generation Antimalarials” (ACS Infect Dis, 2020).

Test: Toxicity liver stage against HepG2, at 10uM
Assay type: cell-based
Set-up: test concentration 10 uM, cell line HepG2-A16-CD81EGFP
Details: human, HepG2-A16-CD81EGFP cells; read-out: INHIBITION
Outline: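 Uninfected HepG2-A16-CD81EGFP cells, 3 × 10^3 per well, 1536-well, plated on prespotted compound at 10 μM final, parasite-free screening media added to match infected plates; puromycin 10 μM positive, DMSO 0.5% negative; run in parallel with 48 h PbLuc assay at 37 °C, 5% CO2; viability by CellTiter-Glo luminescence, normalized to controls.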

Structure (SMILES)	cytotoxicity at 10 µM
c1ccc2c(Cc3nnc([C@H]4CCN(C5CCOCC5)C4)o3)c[nH]c2c1	2.9%
COCCN1CCc2nc(SCc3ccc(F)cc3)[nH]c(=O)c2C1	-2.33%
CCOc1ccc(C(=O)Nc2c(C)nc3ccccn3c2=O)cc1	11.9%
COCCN(Cc1ccoc1)C(=O)CSc1ccc(F)cc1	1.04%
COc1ccc(-c2cnc(NC(C)=O)[nH]2)cc1	-0.825%
COc1cccc(CN2CCCCCC2c2cccc(C)c2)c1O (stereo unspecified)	7.6%
CC(Cn1cc(Br)cn1)C(=O)Nc1ccc(Cl)cn1 (stereo unspecified)	34%
Cc1nc(C(=O)N2CCOCC2)cc(N2CCC(C(N)=O)CC2)n1	1.82%
O=C(CCN1CCc2ccccc21)N1C[C@@H](O)[C@H](N2CCCC2)C1	-17.8%
CN(C)CCn1c([C@H]2CCCO2)cc2cccnc21	17.1%
Cc1ncc(CN2CC[C@@](C)(O)[C@H](Oc3cccc(F)c3)C2)cn1	-13.4%
CC(C)(N)C(=O)N1CCC(c2nccnc2Oc2cccc(F)c2)CC1	-13.2%
CCn1cc(C(=O)N2CCCC(c3nccs3)C2)cn1 (stereo unspecified)	-4.19%
CCn1cnnc1CNC(=O)c1ccc(Br)cc1F	-18.2%
CC(C)(C)c1cn2c(n1)C(CNCc1ccccn1)CCC2 (stereo unspecified)	-9.5%
CC(CCc1cccc(F)c1)NC(=O)NCc1ncnn1C (stereo unspecified)	12.2%
CCC(=O)N1CCCN(Cn2nc(C)c(Br)c2C)CC1	6.1%
N#Cc1cc(C(F)(F)F)ccc1NCC1CCS(=O)(=O)CC1	10.2%
Cc1cc(C(=O)N2CCN(C(=O)CCC3CCCCC3)CC2)n(C)n1	-3.06%
CCC(CC)(CNC(=O)OC(C)(C)C)NC(=O)C1CCCO1 (stereo unspecified)	1.41%
COc1ccc(C)cc1CCNS(=O)(=O)c1ccc2c(c1)CCC(=O)N2	-45.5%

Structure (SMILES)	cytotoxicity at 10 µM
CC(C)SCc1cccc(NC(=O)NCCc2nnc[nH]2)c1	-46.1%
CCOc1cc(NC(=O)N2CCC(c3nnc[nH]3)CC2)ccc1C	14.5%
Cc1nc(CCCNC(=O)Nc2ccc(F)cc2F)n[nH]1	-2.9%
Cc1cccc(-c2noc(Cn3nc(C(N)=O)ccc3=O)n2)c1	-1.15%
Cc1ccc(CNc2cc3c(cc2Cl)NC(=O)CO3)cc1C	0.651%
Cc1cc(NC(=O)NCc2ccc(C)s2)no1	-5.29%
COc1ccc(NCc2c[nH]nc2-c2cccnc2)cc1	-16.8%
CC(N1CCN(C(=O)NCc2cccc(C#N)c2)CC1)C(F)(F)F (stereo unspecified)	6.31%
CC1CCN(CCNC(=O)Nc2ccc(F)cc2Cl)CC1	4.68%
CS(=O)(=O)N1CCN(Cc2csc(-c3ncccn3)n2)CC1	-4.71%
O=C(CN1CCC(C(=O)c2cc(F)ccc2F)CC1)NC1CC1	-6.04%
CC(C)COCCC(=O)NCCC(=O)N1CCN(c2ccccn2)CC1	9.46%
CCc1n[nH]c(C2CN(C(=O)CCCn3cccn3)CCO2)n1 (stereo unspecified)	-6.69%
Cc1cc(N2CCC(N(C)C(=O)c3ccccc3F)CC2)nc(C)n1	25.5%
CSCC(C)(O)CNc1cccc(F)c1C#N (stereo unspecified)	0.462%
Cc1nn(C)c(C)c1CCC(=O)NCc1cccnc1OC1CCCC1	-4.38%
O=C(NCCCn1cncn1)c1ccc(-c2ccco2)[nH]c1=O	2.87%
Cc1cc(C)n(Cc2cccc(C(=O)N(CCC#N)CCC#N)c2)n1	13.1%
CCN(CC)C(C(=O)Nc1ccc2c(c1)CCC(=O)N2)c1ccccc1 (stereo unspecified)	7.18%
O=C(CN1CCCC(c2ccn[nH]2)C1)Nc1nncs1 (stereo unspecified)	-43.9%
CN(Cc1ccc(Cl)c(F)c1)C(=O)CCc1ccncc1	3.31%

Structure (SMILES)	cytotoxicity at 10 µM
Cc1oncc1C(=O)N1CC[C@H]2[C@@H]1CCC(=O)N2CC1CCOCC1	4.33%
CC(C)CN1C[C@H]2N(c3ncccn3)CCC[C@@]2(C(=O)NCC2CC2)C1	-94.6%
Cc1cnc(C(=O)N2CC[C@@H]3CN(c4ncccn4)CCO[C@@H]3C2)cn1	-75.2%
Cc1cccc(CN2CC[C@H]3C[C@H](C)O[C@@H]3C2)n1	-78.6%
O=C1CC(NCc2cnc(C3CCCCC3)nc2)CN1c1ccccc1 (stereo unspecified)	-6.8%
Cc1ccc(-n2cc(CN3CCOCC3)c(-c3cccc(C)c3)n2)cc1	-0.906%
Cc1ccc(N2CCCC(c3[nH]ncc3-c3ccccc3)C2)nn1 (stereo unspecified)	2.51%
CCn1cc(CN2CCN(Cc3cccc(OC)c3)C(=O)C2)cc1C#N	2.96%
COCCC1(CO)CCCN(C(=O)c2cccnc2O)C1 (stereo unspecified)	-50.7%
CCc1c(O)nc(SCC(=O)Nc2ccccc2)n(C(C)CC)c1=O (stereo unspecified)	0.585%
CCOc1cccc(C2CC(=O)NCc3nc(N4CCCC4)sc32)c1 (stereo unspecified)	-2.53%
O=C(O)CC1COCCN1CCCc1ccccc1 (stereo unspecified)	-0.541%
CCSc1ncc(CN2CCN(c3nc(C)ncc3C)CC2)cn1	27.3%
O=c1[nH]c2cc3c(cc2cc1CN1CCCC1c1ccccn1)CCC3 (stereo unspecified)	-2.11%
Cc1ccc(OCC2CCCN(C(=O)CN3CCOCC3)C2)cc1 (stereo unspecified)	-25.6%
COc1coc(CN2CCCC(CCc3c(F)cccc3F)C2)cc1=O (stereo unspecified)	1.18%
NC(=O)C1CCN(C(=O)c2cc(S(=O)(=O)N3CCCC3)cs2)CC1	-43.9%
Cn1ccc(C2CCCCN2C(=O)c2cccc(-n3cccn3)c2)n1 (stereo unspecified)	-0.874%
Cc1ccc(N2CCC(C(O)c3cccs3)CC2)nn1 (stereo unspecified)	-49.1%
Nc1nccc(N[C@H]2CN(CC(=O)NC3CCCCC3)C[C@@H]2C2CC2)n1	-0.208%
O[C@]12CCNC[C@H]1CN(c1ccnc3ccccc13)CC2	8.33%

Structure (SMILES)	cytotoxicity at 10 µM
COCCN1CC2(CCCN(C(=O)NCCc3cccs3)C2)CCC1=O (stereo unspecified)	-8.14%
CCNC(=O)C1CCN(c2cc(-c3ccccc3)nc3cc(C)nn23)C1 (stereo unspecified)	-2.97%
Cc1ccccc1CC1(CO)CCCN(c2ncccc2C#N)C1 (stereo unspecified)	-1.16%
COc1ccc(-c2nc(CNC3CCc4nc(C)nn4C3)no2)cc1 (stereo unspecified)	-3.42%
CCN(CC)Cc1ccc(C(=O)N2CCCC2Cn2cccn2)cc1 (stereo unspecified)	-10.7%
O=C(c1cccc(Cn2ccnc2)c1)N1CCCC(n2cccn2)C1 (stereo unspecified)	-0.603%
CS(=O)(=O)c1cccc(C(=O)NCCCN2CCc3ccccc3C2)c1	-12.1%
Cc1ccc(NC2CCN(C(=O)c3ccc(F)cc3Cl)CC2)nn1	-14.1%
CC(=O)NCCNC(=O)N(C)Cc1ccc2c(c1)OCCO2	-1.59%
CCn1ccnc1CN1CCCN(C(=O)c2cccn2C)CC1	-8.93%
CCN(CCc1ccccc1)Cn1nc(C)c2c(C)onc2c1=O	-5.18%
CCOC[C@]12COC[C@H]1CN(Cc1cccc(OC)c1)C2	-75.9%
CN(C)CCCNCCC(Cc1ccccc1)C1CCOC(C)(C)C1 (stereo unspecified)	-4.08%
COC[C@@]12CCC[C@@H]1CN(C(=O)CN(C)C)C2	4.84%
c1cncc(OCc2noc3c2CN(Cc2ccsc2)CC3)c1	4.76%
CNC(=O)CN1CCCC12CCN(C(=O)c1ccoc1)CC2	6.53%
COCCNC(=O)[C@H]1C[C@@H]2CCN(Cc3nccs3)C[C@H]2O1	-68.2%
CN(C)C(=O)CN1C[C@H]2CC[C@@H](C1)N(C(=O)CCn1cncn1)C2	-9.96%
